The values that follow come from ChEMBL document CHEMBL1255564, “A novel series of positive modulators of the AMPA receptor: discovery and structure based hit-to-lead studies” (Bioorg Med Chem Lett, 2010).

In brackets after ≈: the same amount, converted by molar mass.

The first data set is described as follows: Intrinsic clearance in rat liver microsomes. It is filed as ADME, Microsome.
Details: not given
In turn, `NC(=O)c1c(NC(=O)Cn2nc(C(F)(F)F)c3cnccc32)sc2c1CCCC2` returned an intrinsic metabolic clearance (microsomal CLint) of 91 µL/min/mg.
In turn, `NCCCNC(=O)c1c(NC(=O)Cn2nc(C(F)(F)F)c3c2CCCC3)sc2c1CCCC2` yielded a microsomal CLint of 77 µL/min/mg.
On to `NC(=O)c1c(NC(=O)Cn2nc(C(F)(F)F)cc2C(F)(F)F)sc2c1CCCC2`, for which the microsomal CLint amounted to 200 µL/min/mg.

The next data set in a line: Aqueous solubility of the compound. Type of data set: physicochemical.
Details: not given
Consider `NC(=O)c1ccsc1NC(=O)Cn1nc(C(F)(F)F)c2c1CCCC2`, for which the solubility was found to be 10 µg/mL (≈ 26.9 µM).
Same read-out and setting: the figure for `NC(=O)c1c(NC(=O)Cn2nc(C(F)(F)F)cc2C(F)(F)F)sc2c1CCCC2` is < 1 µg/mL.

A further data set can be described thus: Intrinsic clearance in human liver microsomes. It is filed as ADME, Microsome.
Details: not given
Consider `NC(=O)c1c(NC(=O)Cn2nc(C(F)(F)F)c3c2CCCC3)sc2c1CCOC2`, for which the microsomal CLint is > 270 µL/min/mg.
Consider `NCCCNC(=O)c1c(NC(=O)Cn2nc(C(F)(F)F)c3c2CCCC3)sc2c1CCCC2`, for which the microsomal CLint amounted to 17 µL/min/mg.
`NC(=O)c1c(NC(=O)Cn2nc(C(F)(F)F)cc2C(F)(F)F)sc2c1CCCC2`: the microsomal CLint came out at 174 µL/min/mg.

The nature of another data set: Volume of distribution at steady state in Wistar rat at 2 mg/kg, iv. More on the design: dose 2 mg/kg, route intravenous. It is filed as ADME, organism-based. To be noted: in vivo, read-out: Vdss.
As to `NCCCNC(=O)c1c(NC(=O)Cn2nc(C(F)(F)F)c3c2CCCC3)sc2c1CCCC2`, the Vd is 3.8 L/kg.

A further data set in a line: Permeability from apical to basolateral side of human Caco-2 cells. It is filed as ADME, cell-based. To be noted: read-out: permeability.
`NCCCNC(=O)c1c(NC(=O)Cn2nc(C(F)(F)F)c3c2CCCC3)sc2c1CCCC2`: the Papp A→B was 3.4 ×10⁻⁶ cm/s.

A further data set can be described thus: Permeability from basolateral to apical side of human Caco-2 cells. Type of data set: ADME, cell-based. To be noted: read-out: permeability.
As to `NCCCNC(=O)c1c(NC(=O)Cn2nc(C(F)(F)F)c3c2CCCC3)sc2c1CCCC2`, the Papp B→A is 5.5 ×10⁻⁶ cm/s.

Another data set in a line: Clearance in Wistar rat at 2 mg/kg, iv. It is filed as ADME, organism-based. More on the design: dose 2 mg/kg, route intravenous. To be noted: in vivo.
`NCCCNC(=O)c1c(NC(=O)Cn2nc(C(F)(F)F)c3c2CCCC3)sc2c1CCCC2` returned a clearance of 21 mL/min/kg.

A short description of a further data set: Half life in Wistar rat at 2 mg/kg, iv. Type of data set: ADME, organism-based. Also on record: dose 2 mg/kg, route intravenous. The note with it: in vivo.
In turn, `NCCCNC(=O)c1c(NC(=O)Cn2nc(C(F)(F)F)c3c2CCCC3)sc2c1CCCC2` showed a half-life of 3.2 h.

A further data set in a line: […].
Details: not given
Put shortly: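 Cells washed in low-Ca buffer (pH 7.4, 2 mM CaCl₂) with 0.625 mM probenecid. Glutamate ± compound added in 20 mM CaCl₂ buffer. Ca²⁺ fluorescence read; pEC50 is the mean of two experiments run in duplicate.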
In turn, `NC(=O)c1c(NC(=O)Cn2nc(C(F)(F)F)c3c2CCCC3)sc2c1CCCC2` gave a pEC50 of 6.7.
Consider `O=C(Cn1nc(C(F)(F)F)c2c1CCCC2)Nc1sc2c(c1C(=O)N[C@@H]1CCNC1)CCCC2`, for which the pEC50 was found to be 6.6.
`O=C(Cn1nc(C(F)(F)F)c2c1CCCC2)Nc1sc2c(c1C(=O)NC1CNC1)CCCC2` had a negative-log EC50 (pEC50) of 6.5.
With `NC(=O)c1ccsc1NC(=O)Cn1nc(C(F)(F)F)c2c1CCCC2`, the pEC50 was 5.2.
The molecule `O=C(Cn1nc(C(F)(F)F)c2c1CCCC2)Nc1sc2c(c1C(=O)NCC1CNC1)CCCC2` displayed a pEC50 of 6.2.
As for `Cc1cc(C)n(CC(=O)Nc2sc3c(c2C(N)=O)CCCC3)n1`, the negative logarithm of the EC50 (pEC50) is given as < 4.5.
`O=C(Cn1nc(C(F)(F)F)c2c1CCCC2)Nc1sc2c(c1C(=O)NCCO)CCCC2`: the pEC50 is reported as 7.3.
`CN(C)CCNC(=O)c1c(NC(=O)Cn2nc(C(F)(F)F)c3c2CCCC3)sc2c1CCCC2` had a negative logarithm of the EC50 (pEC50) of 5.2.
In turn, `NC(=O)c1c(NC(=O)Cn2nc(C(F)(F)F)c3c2CCCC3)sc2c1CCOC2` came in with a negative-log EC50 (pEC50) of 6.7.
On the same count and under the same terms, the figure for `NCCCCNC(=O)c1c(NC(=O)Cn2nc(C(F)(F)F)c3c2CCCC3)sc2c1CCCC2` is 5.9.
Molecule `CCc1c(C)sc(NC(=O)Cn2nc(C(F)(F)F)c3c2CCCC3)c1C(N)=O` had a pEC50 of 6.2.
`CCNC(=O)c1c(NC(=O)Cn2nc(C(F)(F)F)c3c2CCCC3)sc2c1CCCC2`: the pEC50 is given as 6.5.
Consider `CNCCNC(=O)c1c(NC(=O)Cn2nc(C(F)(F)F)c3c2CCCC3)sc2c1CCCC2`, for which the negative-log EC50 (pEC50) came to 5.7.
The molecule `NC(=O)c1c(NC(=O)Cn2ccc(C(F)(F)F)n2)sc2c1CCCC2` returned a pEC50 of 5.3.
Molecule `Cc1sc(NC(=O)Cn2nc(C(F)(F)F)c3c2CCCC3)c(C(N)=O)c1C` displayed a pEC50 of 6.1.
`NC(=O)c1c(NC(=O)Cn2nc(C(F)(F)F)c3cnccc32)sc2c1CCCC2` gave a negative logarithm of the EC50 (pEC50) of 6.4.
The molecule `CS(=O)(=O)NCCNC(=O)c1c(NC(=O)Cn2nc(C(F)(F)F)c3c2CCCC3)sc2c1CCCC2` came in with a negative-log EC50 (pEC50) of 7.
The molecule `O=C(Cn1nc(C(F)(F)F)c2c1CCCC2)Nc1sc2c(c1C(=O)N[C@H]1CCNC1)CCCC2` came in with a negative logarithm of the EC50 (pEC50) of 5.8.
For the molecule `NC(=O)c1c(NC(=O)Cn2c(C(F)(F)F)nc3ccccc32)sc2c1CCCC2`, the pEC50 is given as < 4.5.
Same read-out and setting: the figure for `NCCCNC(=O)c1c(NC(=O)Cn2nc(C(F)(F)F)c3c2CCCC3)sc2c1CCCC2` is 6.4; for `NCCNC(=O)c1c(NC(=O)Cn2nc(C(F)(F)F)c3c2CCCC3)sc2c1CCCC2` it is 5.8.
Molecule `O=C(Cn1nc(C(F)(F)F)c2c1CCCC2)Nc1sc2c(c1C(=O)NC1CC1)CCCC2` showed a pEC50 of 6.2.
Same read-out and setting: the figure for `NC(=O)c1c(NC(=O)Cn2nc(C(F)(F)F)c3c2CCCC3)sc2c1CCNC2` is 5.3.
Turning to `NC(=O)c1c(CO)csc1NC(=O)Cn1nc(C(F)(F)F)c2c1CCCC2`, the pEC50 is given as 5.5.
Molecule `NC(=O)c1c(NC(=O)Cn2nc(C(F)(F)F)cc2C(F)(F)F)sc2c1CCCC2` yielded a pEC50 of 5.8.
